This is a sample that favours compounds with a hit; in the whole collection about 1.8% have one here.
CHRM4 PAM – human M4 muscarinic receptor positive allosteric modulators, primary screen, CHO-K1 cells, Fluo-8 calcium fluorescence; CHO-K1 hM4/Gqi5, ACh EC20; 0% = ACh EC20, 100% = maximal ACh; 360,000 tested, 0.4% active; activation, % at 3 µM; Muscarinic acetylcholine receptor M4 (Homo sapiens), P08173;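 active = activation above its plate's cutoff, the mean activation of sample wells plus 3 SD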
CHRM5 agonist – human M5 muscarinic receptor agonists, primary screen, CHO-K1 cells, Fluo-8 calcium fluorescence. Muscarinic acetylcholine receptor M5 (Homo sapiens), P08912. CHO-K1 hM5 cells; 0% DMSO wells, 100% maximal acetylcholine response. activation, % at 3 µM. 360,000 tested, 0.19% active;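 active = activation above the run's mean over test compounds plus 3 SD, cut at about 23% in these data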;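 note: signal is peak over basal fluorescence ratio across the kinetic read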
Target sequence (P08912 whole entry, looked up): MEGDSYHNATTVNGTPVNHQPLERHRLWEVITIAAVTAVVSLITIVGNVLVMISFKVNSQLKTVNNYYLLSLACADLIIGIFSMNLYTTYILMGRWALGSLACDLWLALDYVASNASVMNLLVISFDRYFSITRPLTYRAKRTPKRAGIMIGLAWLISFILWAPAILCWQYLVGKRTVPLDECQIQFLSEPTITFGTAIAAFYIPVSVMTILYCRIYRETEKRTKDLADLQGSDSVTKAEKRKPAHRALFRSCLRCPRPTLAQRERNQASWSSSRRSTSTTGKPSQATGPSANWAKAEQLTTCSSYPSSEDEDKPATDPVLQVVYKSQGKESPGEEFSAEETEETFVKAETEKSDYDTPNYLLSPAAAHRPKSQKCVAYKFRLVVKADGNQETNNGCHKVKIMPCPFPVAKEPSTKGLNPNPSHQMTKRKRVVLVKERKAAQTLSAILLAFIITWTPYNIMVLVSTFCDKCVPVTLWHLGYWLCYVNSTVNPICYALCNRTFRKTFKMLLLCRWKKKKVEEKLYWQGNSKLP
CHRM5 PAM – human M5 muscarinic receptor positive allosteric modulators, primary screen, CHO-K1 cells, Fluo-8 calcium fluorescence | Muscarinic acetylcholine receptor M5 (Homo sapiens), P08912 | CHO-K1 hM5, ACh EC20 PAM; 0% = ACh EC20, 100% = ACh EC100 | activation, % at 3 µM | 360,000 tested, 0.3% active;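 active = activation above the run cutoff, the mean activation of all test compounds plus 3 SD, cut at about 18% in these data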
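System – CHO-K1 hM5 cells · Compound – 3 µM, single dose · Incubation – compound preincubation 140 s before EC20 acetylcholine addition · Technique – Fluo-8 calcium fluorescence · Measure – Max/basal fluorescence ratio as % of EC20–EC100 ACh window · Benchmarks – low control EC20 acetylcholine (0%), high control EC100 acetylcholine (100%) · Replication – singlicate, one well per test compound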
CHRM5 antagonist – human M5 muscarinic receptor antagonists, primary screen, CHO cells, Fluo-8 calcium fluorescence; Muscarinic acetylcholine receptor M5 (Homo sapiens), P08912; CHO-hM5 cells, ACh EC80; inhibition, % at 3 µM; 360,000 tested, 0.59% active; AID 624040, 2012;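 active = inhibition above a per-plate cutoff, the mean of that plate's test compounds plus 3 SD, cut at about 27% in these data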
CHRM4 agonist – human M4 muscarinic receptor agonists, primary screen, CHO-K1 cells, Fluo-8 calcium fluorescence; Muscarinic acetylcholine receptor M4 (Homo sapiens), P08173; CHO-K1 hM4/Gqi5; vehicle 0%, full acetylcholine response 100%; activation, % at 3 µM; 360,000 tested, 0.14% active; AID 624127, 2012;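 active = activation above the run mean over all test wells plus 3 SD, cut at about 32% in these data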;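 note: peak over basal fluorescence ratio per well then scaled between controls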
CHRM4 antagonist – human M4 muscarinic receptor antagonists, primary screen, CHO cells, Fluo-8 calcium fluorescence | Muscarinic acetylcholine receptor M4 (Homo sapiens), P08173 | CHO-hM4 cells, ACh EC80 | inhibition, % at 3 µM | 360,000 tested, 0.73% active;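 active = inhibition above its plate's cutoff, the mean inhibition of sample wells plus 3 SD, cut at about 27% in these data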
Large screens that a line does not name were inactive.

COc1ccc(C(=O)NCc2ccc3c(c2)cc(C)n3C)cc1OC	none
COc1ccc2[nH]c3c(=O)n(CCCN4CCOCC4)cnc3c2c1	CHRM5 PAM 21
COc1ccc(C(=O)Nc2ccnn2C2CCN(C(=O)c3cccnc3)CC2)cc1	none
Cn1nc(C#N)c(=O)[nH]c1=O	CHRM5 agonist 24, CHRM5 PAM 63
S=C(Nc1cc(Cl)cc(Cl)c1)NC1CCN(Cc2ccccc2)CC1	CHRM5 antagonist 28.4, CHRM4 agonist 35.5
COc1cccc2cc(C(=O)Nc3ccccc3C(=O)N3CCOCC3)oc12	none
C[C@@H]1CN([C@@H](C)CO)C(=O)c2ccccc2-c2ccccc2CO[C@@H]1CN(C)S(=O)(=O)c1ccc(C(F)(F)F)cc1	none
O=C(O)c1ccccc1C(=O)c1ccc(N2CCCC2)c([N+](=O)[O-])c1	none
C[C@]12CC[C@H]3[C@@H](CCC4=CC(=O)CC[C@@]43C)[C@@H]1CC[C@@H]2C(=O)CO	none
COc1cc(CNc2ncnc3c2ncn3[C@H]2CN(Cc3ccncc3)C[C@@H](CO)O2)cc(OC)c1OC	none
CCCCCCCCOc1ccc(C(=O)O)cc1	CHRM4 PAM 22
CC(C)C[C@H]1CNC(=S)N1CC1CCN(CCCC2CCCC2)CC1	CHRM4 antagonist 34
C/C(=N\NC(=O)c1ccc(NS(=O)(=O)c2cccs2)cc1)c1cccs1	none
COc1ccc(Oc2nnc(-c3ccccc3)cc2C#N)cc1	CHRM4 PAM 26.7
Nc1ccc(CN2CCCCCC2)cc1	CHRM5 PAM 38
CC(C)CNC(=O)C1C(=O)Nc2ccccc2C(=O)N1C(C)(C)C (stereo not given)	none
CCN(CC)C(=O)COc1cccc2ccccc12	CHRM4 PAM 29
CCC(=O)N1CCCC(C)(C(=O)Nc2nccc3ccccc23)C1 (stereo not given)	none
COc1ccccc1CNC(=O)CCCn1nc(C)c2c(C)n(-c3ccc(C)cc3)nc2c1=O	none
CCCC1OC(c2ccco2)OCC1CC (stereo not given)	none
NC(=O)Cn1nnc(-c2ccccc2NC(=O)c2cnccn2)n1	CHRM5 PAM 35.0
COc1ccc(C2=NOC(Cn3nc(C(=O)NCc4ccc(OC(F)(F)F)cc4)cc3-c3ccccc3)C2)cc1 (stereo not given)	none
Cc1ccccc1C(=O)NC1CCN(CC(=O)Nc2ccccc2)CC1	none
CCOC(=O)c1cn(Cc2ccccc2)c2cc(C)nn2c1=O	none
CCC1CN2CCc3cc(OC)c(OC)cc3C2CC1CC1c2cc(OC)c(OC)cc2CCN1C(=O)C(Cc1c[nH]c2ccccc12)NC(=O)OC(C)(C)C (stereo not given)	CHRM5 antagonist 27
CCc1nc2ccc(C(=O)NCc3cccs3)cn2c1N(CC)Cc1cccc(Br)c1	none
C[N+]1(CC(=O)OCCCc2ccccc2)CCCCC1	none
Cc1ccc(SCC(=O)OCC(=O)N(C)CC(=O)Nc2ccc(F)cc2)cc1C	CHRM5 agonist 50, CHRM4 agonist 52
CCCCCCCCN1N=N[C@H]2[C@H]1[C@@H]1C[C@H]2N(C(=O)OC(C)(C)C)O1	CHRM4 antagonist 30.8
CCCNC(=O)CN(c1ccccc1)S(=O)(=O)c1ccc(OC)c(OC)c1	none
O=C(CN1C(=O)NC2(CCCCC2)C1=O)NCC(=O)Nc1ccc(F)c(F)c1	none
COc1ccc(-c2csc(NC(=O)c3ccccc3NS(=O)(=O)c3ccc(C)cc3)n2)cc1	CHRM5 antagonist 33
CC(C)(C)c1cc(C2COC(=O)COCCOCC(=O)OCCOCCO2)cc(C(C)(C)C)c1O (stereo not given)	none
CCSC1=C(C#N)C(c2ccccc2Cl)C(C(=O)c2cccs2)C(O)(C(F)(F)F)N1 (stereo not given)	none
CCCCNC(=O)C1(C)CCCCN1Cc1ccc(OCc2ccccc2)cc1 (stereo not given)	none
CCCCn1c(C)cc(C)c(S(=O)(=O)c2ccccc2C)c1=O	none
O=C(COc1ccc(-c2ccccc2)cc1)NNC(=O)NC1CCCCC1	CHRM4 antagonist 86.7
COc1ccc(CCNC(=O)CN2CCN(Cc3ccccc3F)C2=O)cc1OC	none
CCc1c(-c2ccc(Br)cc2)ncn1Cc1cccc(-c2ccccc2)c1	CHRM5 antagonist 72, CHRM4 antagonist 50
Cc1ccc2nc(SC(C)C(=O)N3CCOCC3)[nH]c2c1 (stereo not given)	CHRM4 PAM 31.1
COc1ccc(Nc2c(C3CC3)nc3nc(C)cc(C)n23)cc1	CHRM4 PAM 28
CC(Oc1ccc(Cl)cc1)C(=O)NNC(=S)NC(=O)c1ccco1 (stereo not given)	CHRM5 agonist 26, CHRM4 agonist 63
c1ccc(CCNc2ncnc3ccccc23)cc1	CHRM5 antagonist 30
O=C(O)COc1cccc2ccccc12	none
OC(C#CCN1CCCC1)(c1ccccc1)c1cccnc1 (stereo not given)	CHRM5 antagonist 75.6, CHRM4 antagonist 86.0
CN1CCC(OC(c2ccccc2)c2ccc(Cl)cc2)C1 (stereo not given)	CHRM5 antagonist 89, CHRM4 antagonist 58
O=C(CC1(O)CCCCC1)OC1CCCC1	none
CCCCOc1cccc(C2/C(=C(\O)c3ccc4c(c3)OCCO4)C(=O)C(=O)N2CCN2CCOCC2)c1 (stereo not given)	none
c1ccc(CNc2nc(NCc3cccs3)nc3ccsc23)cc1	CHRM5 antagonist 41.6, CHRM4 agonist 39.5
Cc1cc(OCc2cc(C(=O)N3CCN(CC4CC4)CC3)no2)cc(C)c1Cl	none
COc1cc(NS(=O)(=O)c2csc(C(N)=O)c2)cc(OC)c1	none
Nc1nc(-c2ccc3c(c2)CCCC3)c(CC(=O)O)s1	CHRM4 antagonist 29
Cc1ccc2nc(NC(=O)CSc3nc(=O)n(CCN(C)C)c4c3CCCC4)sc2c1	none
CCc1c(-c2cccc(Cl)c2)ncn1Cc1cccc(-c2ccccc2)c1	none
Cc1ccc(CS(=O)(=O)CCC(=O)NCCC(C)C)cc1	CHRM4 PAM 34
O=C(Cn1nnc(-c2ccc(CN3CCOCC3)cc2)n1)N(c1ccccc1)c1ccccc1	CHRM5 PAM 22.6

Compound activity (PubChem BioAssay)
